# Where “and” joins values, the source holds several entries; their conditions need not be identical. Equal entries are not always repeated.
# Tested on: U2OS
# Assay: Multiplex assay against U2OS
# Type: toxicity, cell-based
# Conditions: human
# Summary of the method: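 Compound was added to live cells that had been stained at seeding with Hoechst33342, BioTracker Green Microtubule Cytoskeleton Dye, MitoTracker Red and Annexin V Alexa Fluor 680, and imaging followed on a CQ1 microscope at 37°C and 5% CO2. CellPathfinder machine-learning gating divided cells into Hoechst high-intensity objects or normal cells, normal cells into healthy, pyknosed or fragmented nuclei, and pyknosed cells into mitotic or apoptotic. Tubulin, mitochondrial-mass and membrane-permeability phenotypes are per cents of healthy-nucleus cells.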
# [1] = 12 h, 1 µM, compound concentration 1 uM
# [2] = 12 h, 10 µM, compound concentration 10 uM
# [3] = 24 h, 1 µM, compound concentration 1 uM
# [4] = 24 h, 10 µM, compound concentration 10 uM
# [5] = 48 h, 1 µM, compound concentration 1 uM
# [6] = 48 h, 10 µM, compound concentration 10 uM
smiles,measurement,setting,value
CCCCCN1C(=O)C2(COc3cc4c(cc32)OCO4)c2ccccc21 (configuration not stated),Population Apoptotic (%),[1],29.41% and 64%
same,Population Fragmented Nuclei (%),[1],1.7% and 1.92%
same,Population Healthy Nuclei (%),[1],87.47% and 82.05%
same,Population Hoechst High Intensity Objects (%),[1],0%
same,Population Membrane Permeable-Phenotype (%),[1],0.49% and 3.91%
same,Population Mitochondria Different-Phenotype (%),[1],0.24% and 7.81%
same,Population Mitotic Cells (%),[1],70.59% and 36%
same,Population Normal (%),[1],100%
same,Population Pyknosed Nuclei (%),[1],10.83% and 16.03%
same,Population Tubulin-Different-Phenotype (%),[1],0.49% and 0%
same,Population Apoptotic (%),[2],35.71% and 31.82%
same,Population Fragmented Nuclei (%),[2],1.52% and 0%
same,Population Healthy Nuclei (%),[2],91.37% and 84.93%
same,Population Hoechst High Intensity Objects (%),[2],0%
same,Population Membrane Permeable-Phenotype (%),[2],1.94% and 4.84%
same,Population Mitotic Cells (%),[2],64.29% and 68.18%
same,Population Normal (%),[2],100%
same,Population Pyknosed Nuclei (%),[2],7.11% and 15.07%
same,Population Tubulin-Different-Phenotype (%),[2],2.22% and 2.42%
same,Total Cell Count,[2],394 and 146
same,Population Apoptotic (%),[3],41.07% and 40%
same,Population Fragmented Nuclei (%),[3],1.74% and 2.44%
same,Population Healthy Nuclei (%),[3],89.42% and 80.49%
same,Population Hoechst High Intensity Objects (%),[3],0%
same,Population Membrane Permeable-Phenotype (%),[3],0.88% and 2.42%
same,Population Mitochondria Different-Phenotype (%),[3],0% and 7.27%
same,Population Mitotic Cells (%),[3],58.93% and 60%
same,Population Normal (%),[3],100%
same,Population Pyknosed Nuclei (%),[3],8.85% and 17.07%
same,Population Tubulin-Different-Phenotype (%),[3],0.18% and 1.82%
same,Population Apoptotic (%),[4],23.33% and 32.14%
same,Population Fragmented Nuclei (%),[4],2.09% and 1.2%
same,Population Healthy Nuclei (%),[4],86.5% and 81.93%
same,Population Hoechst High Intensity Objects (%),[4],0%
same,Population Membrane Permeable-Phenotype (%),[4],1.1% and 8.09%
same,Population Mitotic Cells (%),[4],76.67% and 67.86%
same,Population Normal (%),[4],100%
same,Population Pyknosed Nuclei (%),[4],11.41% and 16.87%
same,Population Tubulin-Different-Phenotype (%),[4],2.42% and 3.68%
same,Population Apoptotic (%),[5],40.17% and 47.5%
same,Population Fragmented Nuclei (%),[5],3.56% and 1.97%
same,Population Healthy Nuclei (%),[5],86.74% and 86.8%
same,Population Hoechst High Intensity Objects (%),[5],0%
same,Population Membrane Permeable-Phenotype (%),[5],0.86% and 1.29%
same,Population Mitochondria Different-Phenotype (%),[5],0% and 3.56%
same,Population Mitotic Cells (%),[5],59.83% and 52.5%
same,Population Normal (%),[5],100%
same,Population Pyknosed Nuclei (%),[5],9.69% and 11.24%
same,Population Tubulin-Different-Phenotype (%),[5],0.38% and 0.97%
same,Population Apoptotic (%),[6],41.89% and 71.05%
same,Population Fragmented Nuclei (%),[6],2.63% and 1.47%
same,Population Healthy Nuclei (%),[6],89.58% and 84.56%
same,Population Hoechst High Intensity Objects (%),[6],0%
same,Population Membrane Permeable-Phenotype (%),[6],0.71% and 3.91%
same,Population Mitotic Cells (%),[6],58.11% and 28.95%
same,Population Normal (%),[6],100%
same,Population Pyknosed Nuclei (%),[6],7.79% and 13.97%
same,Population Tubulin-Different-Phenotype (%),[6],1.29% and 1.74%
O=c1nc2[nH]c3ccccc3nc-2c(=O)[nH]1 [ALLOXAZINE],Population Apoptotic (%),[1],70% and 75%
same,Population Fragmented Nuclei (%),[1],25% and 15%
same,Population Healthy Nuclei (%),[1],61% and 74%
same,Population Hoechst High Intensity Objects (%),[1],2%
same,Population Membrane Permeable-Phenotype (%),[1],5%
same,Population Mitochondria Different-Phenotype (%),[1],0% and 5%
same,Population Mitotic Cells (%),[1],29% and 25%
same,Population Normal (%),[1],97%
same,Population Pyknosed Nuclei (%),[1],12% and 10%
same,Population Tubulin-Different-Phenotype (%),[1],3%
same,Total Cell Count,[1],195 and 122
same,Population Apoptotic (%),[2],86% and 88%
same,Population Fragmented Nuclei (%),[2],33% and 13%
same,Population Healthy Nuclei (%),[2],59% and 78%
same,Population Hoechst High Intensity Objects (%),[2],0% and 1%
same,Population Membrane Permeable-Phenotype (%),[2],7%
same,Population Mitochondria Different-Phenotype (%),[2],0% and 5%
same,Population Mitotic Cells (%),[2],13% and 11%
same,Population Normal (%),[2],99% and 98%
same,Population Pyknosed Nuclei (%),[2],7%
same,Population Tubulin-Different-Phenotype (%),[2],1% and 3%
same,Total Cell Count,[2],212 and 119
same,Population Apoptotic (%),[3],73% and 57%
same,Population Fragmented Nuclei (%),[3],24% and 16%
same,Population Healthy Nuclei (%),[3],66% and 74%
same,Population Hoechst High Intensity Objects (%),[3],1% and 2%
same,Population Membrane Permeable-Phenotype (%),[3],4% and 5%
same,Population Mitochondria Different-Phenotype (%),[3],1% and 5%
same,Population Mitotic Cells (%),[3],26% and 42%
same,Population Normal (%),[3],98% and 97%
same,Population Pyknosed Nuclei (%),[3],8% and 9%
same,Population Tubulin-Different-Phenotype (%),[3],2%
same,Total Cell Count,[3],261 and 146
same,Population Apoptotic (%),[4],78% and 75%
same,Population Fragmented Nuclei (%),[4],30% and 16%
same,Population Healthy Nuclei (%),[4],61% and 80%
same,Population Hoechst High Intensity Objects (%),[4],0% and 2%
same,Population Membrane Permeable-Phenotype (%),[4],8% and 5%
same,Population Mitochondria Different-Phenotype (%),[4],2% and 4%
same,Population Mitotic Cells (%),[4],21% and 25%
same,Population Normal (%),[4],99% and 97%
same,Population Pyknosed Nuclei (%),[4],8% and 2%
same,Population Tubulin-Different-Phenotype (%),[4],2% and 3%
same,Total Cell Count,[4],237 and 148
same,Population Apoptotic (%),[5],84% and 76%
same,Population Fragmented Nuclei (%),[5],19% and 18%
same,Population Healthy Nuclei (%),[5],71% and 72%
same,Population Hoechst High Intensity Objects (%),[5],1% and 6%
same,Population Membrane Permeable-Phenotype (%),[5],1% and 4%
same,Population Mitochondria Different-Phenotype (%),[5],1% and 2%
same,Population Mitotic Cells (%),[5],15% and 23%
same,Population Normal (%),[5],98% and 93%
same,Population Pyknosed Nuclei (%),[5],9% and 8%
same,Population Tubulin-Different-Phenotype (%),[5],1% and 2%
same,Total Cell Count,[5],362 and 207
same,Population Apoptotic (%),[6],90% and 76%
same,Population Fragmented Nuclei (%),[6],26% and 12%
same,Population Healthy Nuclei (%),[6],66% and 79%
same,Population Hoechst High Intensity Objects (%),[6],1%
same,Population Membrane Permeable-Phenotype (%),[6],5% and 3%
same,Population Mitochondria Different-Phenotype (%),[6],1%
same,Population Mitotic Cells (%),[6],9% and 23%
same,Population Normal (%),[6],98%
same,Population Pyknosed Nuclei (%),[6],6% and 8%
same,Population Tubulin-Different-Phenotype (%),[6],2%
same,Total Cell Count,[6],321 and 210
Cc1cccc(NC(=O)CN2CCC(c3ccccn3)CC2)c1.Cl.Cl,Population Apoptotic (%),[1],90% and 57%
same,Population Fragmented Nuclei (%),[1],27% and 17%
same,Population Healthy Nuclei (%),[1],67% and 76%
same,Population Hoechst High Intensity Objects (%),[1],1% and 0%
same,Population Membrane Permeable-Phenotype (%),[1],5% and 4%
same,Population Mitochondria Different-Phenotype (%),[1],2%
same,Population Normal (%),[1],98% and 99%
same,Population Pyknosed Nuclei (%),[1],5% and 6%
same,Population Tubulin-Different-Phenotype (%),[1],3%
same,Total Cell Count,[1],208 and 111
same,Population Apoptotic (%),[2],72% and 66%
same,Population Fragmented Nuclei (%),[2],34% and 21%
same,Population Healthy Nuclei (%),[2],55% and 70%
same,Population Hoechst High Intensity Objects (%),[2],2% and 1%
same,Population Membrane Permeable-Phenotype (%),[2],8% and 12%
same,Population Mitochondria Different-Phenotype (%),[2],6% and 7%
same,Population Mitotic Cells (%),[2],27% and 33%
same,Population Normal (%),[2],97% and 98%
same,Population Pyknosed Nuclei (%),[2],10% and 8%
same,Population Tubulin-Different-Phenotype (%),[2],3% and 9%
same,Total Cell Count,[2],216 and 111
same,Population Apoptotic (%),[3],76% and 73%
same,Population Fragmented Nuclei (%),[3],22% and 21%
same,Population Healthy Nuclei (%),[3],70% and 67%
same,Population Hoechst High Intensity Objects (%),[3],3% and 0%
same,Population Membrane Permeable-Phenotype (%),[3],5% and 7%
same,Population Mitochondria Different-Phenotype (%),[3],3% and 4%
same,Population Mitotic Cells (%),[3],23% and 26%
same,Population Normal (%),[3],96% and 99%
same,Population Pyknosed Nuclei (%),[3],7% and 11%
same,Population Tubulin-Different-Phenotype (%),[3],3% and 5%
same,Total Cell Count,[3],249 and 135
same,Population Apoptotic (%),[4],85% and 75%
same,Population Fragmented Nuclei (%),[4],32% and 20%
same,Population Healthy Nuclei (%),[4],55% and 73%
same,Population Hoechst High Intensity Objects (%),[4],3% and 2%
same,Population Membrane Permeable-Phenotype (%),[4],6% and 17%
same,Population Mitochondria Different-Phenotype (%),[4],3% and 5%
same,Population Mitotic Cells (%),[4],14% and 25%
same,Population Normal (%),[4],96% and 97%
same,Population Pyknosed Nuclei (%),[4],11% and 6%
same,Population Tubulin-Different-Phenotype (%),[4],2% and 10%
same,Total Cell Count,[4],243 and 131
same,Population Apoptotic (%),[5],82% and 94%
same,Population Fragmented Nuclei (%),[5],18% and 17%
same,Population Healthy Nuclei (%),[5],72%
same,Population Hoechst High Intensity Objects (%),[5],2% and 3%
same,Population Membrane Permeable-Phenotype (%),[5],6% and 2%
same,Population Mitochondria Different-Phenotype (%),[5],3%
same,Population Normal (%),[5],97% and 96%
same,Population Pyknosed Nuclei (%),[5],8% and 10%
same,Population Tubulin-Different-Phenotype (%),[5],3% and 2%
same,Total Cell Count,[5],341 and 182
same,Population Apoptotic (%),[6],96% and 83%
same,Population Fragmented Nuclei (%),[6],29% and 19%
same,Population Healthy Nuclei (%),[6],60% and 74%
same,Population Hoechst High Intensity Objects (%),[6],3%
same,Population Membrane Permeable-Phenotype (%),[6],6% and 10%
same,Population Mitochondria Different-Phenotype (%),[6],6% and 4%
same,Population Normal (%),[6],96%
same,Population Pyknosed Nuclei (%),[6],9% and 6%
same,Population Tubulin-Different-Phenotype (%),[6],3% and 4%
same,Total Cell Count,[6],303 and 198
